Measured values published in ChEMBL document CHEMBL3407395, “Synthesis, characterization, and optimization for in vivo delivery of a nonselective isopeptidase inhibitor as new antineoplastic agent” (J Med Chem, 2015).
The source made the active and inactive calls. The calls are words filed in the database; no cut-off is given here.

Experiments:
[1] = Cytotoxicity against human U87MG cells after 48 hrs by resazurin assay; format: functional, cell-based, U-87MG ATCC; details: U-87 MG
In short: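 U87MG glioblastoma cells treated with compounds; viability read by resazurin 48 h after treatment. IC50 from triplicate experiments, reported as mean and s.d.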

[2] = tested on: T98G; test: Induction of necrosis in human T98G cells at 0.6 to 10 uM after 24 hrs by trypan blue assay; format: functional, cell-based
In short: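 T98G cells exposed 24 h to the listed concentrations. Cell death was scored as percent of trypan blue-positive cells.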

[3] = tested on: U-87 MG; test: Induction of necrosis in human U87MG cells at 0.6 to 10 uM after 24 hrs by trypan blue assay; format: functional, cell-based; details: U-87MG ATCC
In short: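 U87MG cells treated 24 h at the indicated concentrations. Death scored as percent trypan blue-positive cells. Caspase activity measured in parallel with a rhodamine 110 bis-(N-Z-DEVD amide) fluorogenic substrate and read in relative fluorescence units.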

[4] = tested on: T98G; test: Induction of apoptosis in human T98G cells assessed as caspase activation at 0.6 to 10 uM after 24 hrs by rhodamine-based fluorescence assay; format: functional, cell-based
In short: (§1)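 U87MG or T98G cells exposed 24 h to the listed concentrations. Caspase activity was read as relative fluorescence units from the rhodamine 110 bis-(N-Z-L-aspartyl-L-glutamyl-L-valyl-aspartic acid amide) fluorogenic substrate.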

[5] = tested on: U-87 MG; test: Induction of apoptosis in human U87MG cells assessed as caspase activation at 0.6 to 10 uM after 24 hrs by rhodamine-based fluorescence assay; format: functional, cell-based; details: U-87MG ATCC; in short: as §1
[6] = tested on: U-87MG ATCC; test: Induction of cell death in human U87MG cells at 4.2 to 18.4 uM after 24 hrs by trypan blue assay in presence of zVAD-fmk; format: functional, cell-based
[7] = tested on: A549; test: Induction of cell death in human A549 cells assessed as accumulation of poly-ubiquitinated proteins at 0.025 to 0.5 uM after 24 hrs by immunoblot assay; format: functional, cell-based
[8] = tested on: A549; test: Induction of cell death in human A549 cells assessed as stabilization of p53 at 0.025 to 0.5 uM after 24 hrs by immunoblot assay; format: functional, cell-based
[9] = tested on: A549; test: Induction of cell death in human A549 cells assessed as accumulation of Noxa at 0.025 to 0.1 uM after 24 hrs by immunoblot assay; format: functional, cell-based
[10] = target: T1, Ubl carboxyl-terminal hydrolase 18 (Homo sapiens) (UniProt Q9UMW8); test: Inhibition of USP18 (unknown origin) expressed in human A549 cells coexpressing ISG15-GFP assessed as reduction in free GFP at 25 to 100 nM after 24 hrs by immunoblot assay
T1 sequence (whole entry): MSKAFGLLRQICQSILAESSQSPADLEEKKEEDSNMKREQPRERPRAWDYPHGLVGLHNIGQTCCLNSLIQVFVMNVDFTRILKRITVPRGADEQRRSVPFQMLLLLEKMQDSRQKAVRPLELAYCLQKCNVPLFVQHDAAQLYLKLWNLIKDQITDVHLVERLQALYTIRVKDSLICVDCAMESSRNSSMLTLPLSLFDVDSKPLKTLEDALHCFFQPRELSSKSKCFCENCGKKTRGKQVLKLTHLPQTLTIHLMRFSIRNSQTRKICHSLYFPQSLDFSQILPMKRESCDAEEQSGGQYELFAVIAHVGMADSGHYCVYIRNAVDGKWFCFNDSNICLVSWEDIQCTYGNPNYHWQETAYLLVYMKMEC

[11] = target: Ubiquitin carboxyl-terminal hydrolase isozyme L1 (Homo sapiens) (UniProt P09936); test: Inhibition of GST-tagged recombinant full-length UCHL1 (unknown origin) expressed in bacteria using Ub-AMC as substrate preincubated for 30 mins before substrate addition measured after 60 mins by fluorescence assay
In short: (§2)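 Purified isopeptidase activity was measured with ubiquitin-AMC as fluorogenic substrate; IC50 was derived from inhibition.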

[12] = target: T2, Ubiquitin carboxyl-terminal hydrolase isozyme L5 (Homo sapiens, UniProt Q9Y5K5); test: Inhibition of GST-tagged UCHL5 (unknown origin) using Ub-AMC as substrate preincubated for 30 mins before substrate addition measured after 60 mins by fluorescence assay; in short: as §2
T2 sequence (Q9Y5K5 whole entry): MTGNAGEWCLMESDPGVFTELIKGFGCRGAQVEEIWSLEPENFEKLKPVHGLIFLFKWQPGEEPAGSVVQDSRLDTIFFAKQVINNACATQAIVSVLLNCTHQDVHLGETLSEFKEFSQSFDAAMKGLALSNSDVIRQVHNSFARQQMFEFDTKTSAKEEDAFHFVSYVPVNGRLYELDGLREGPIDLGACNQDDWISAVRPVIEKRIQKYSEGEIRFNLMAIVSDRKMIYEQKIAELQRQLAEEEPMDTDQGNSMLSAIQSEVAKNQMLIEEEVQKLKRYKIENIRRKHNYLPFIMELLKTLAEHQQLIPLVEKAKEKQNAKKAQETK

[13] = target: T3, Ubiquitin carboxyl-terminal hydrolase 2 (Homo sapiens, UniProt O75604); test: Inhibition of USP2 catalytic domain (unknown origin) expressed in bacteria using Ub-AMC as substrate preincubated for 30 mins before substrate addition measured after 60 mins by fluorescence assay; in short: as §2
T3 sequence (O75604 whole entry): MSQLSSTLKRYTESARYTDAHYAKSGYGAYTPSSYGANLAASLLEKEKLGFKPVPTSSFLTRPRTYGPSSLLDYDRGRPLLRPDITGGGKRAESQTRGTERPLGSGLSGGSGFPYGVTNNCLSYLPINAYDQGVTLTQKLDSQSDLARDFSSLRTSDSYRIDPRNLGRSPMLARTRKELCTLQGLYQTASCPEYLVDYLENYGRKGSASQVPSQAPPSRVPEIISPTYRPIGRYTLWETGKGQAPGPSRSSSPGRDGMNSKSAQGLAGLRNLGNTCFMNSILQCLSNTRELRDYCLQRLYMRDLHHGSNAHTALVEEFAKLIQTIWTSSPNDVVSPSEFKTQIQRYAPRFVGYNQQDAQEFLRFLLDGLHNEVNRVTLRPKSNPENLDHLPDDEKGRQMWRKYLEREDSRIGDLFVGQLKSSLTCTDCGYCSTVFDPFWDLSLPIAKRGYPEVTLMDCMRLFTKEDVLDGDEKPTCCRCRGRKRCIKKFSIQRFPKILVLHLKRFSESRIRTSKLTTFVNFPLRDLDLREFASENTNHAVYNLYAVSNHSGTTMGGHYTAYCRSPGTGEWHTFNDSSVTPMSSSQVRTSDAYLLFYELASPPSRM

[14] = target: T4, Ubl carboxyl-terminal hydrolase 18 (Homo sapiens, UniProt Q9UMW8); test: Inhibition of recombinant human USP18 (16 to 372 aa) expressed in Sf9 cells using ISG15-AMC as substrate preincubated for 30 mins before substrate addition measured after 60 mins by fluorescence assay
T4 sequence (Q9UMW8 whole entry): T1 sequence (whole entry)

[15] = target: T1, Ubl carboxyl-terminal hydrolase 18 (Homo sapiens); test: Inhibition of USP18 (unknown origin) expressed in human A549 cells coexpressing ISG15-GFP assessed as reduction in free GFP at 1 to 5 uM after 24 hrs by immunoblot assay; format: cell-based
[16] = tested on: A549; test: Induction of cell death in human A549 cells assessed as accumulation of poly-ubiquitinated proteins at 1 to 5 uM after 24 hrs by immunoblot assay; format: functional, cell-based
[17] = tested on: A549; test: Induction of cell death in human A549 cells assessed as stabilization of p53 at 1 to 5 uM after 24 hrs by immunoblot assay; format: functional, cell-based

Sequence of Ubiquitin carboxyl-terminal hydrolase isozyme L1 (Homo sapiens) (P09936 whole entry, looked up): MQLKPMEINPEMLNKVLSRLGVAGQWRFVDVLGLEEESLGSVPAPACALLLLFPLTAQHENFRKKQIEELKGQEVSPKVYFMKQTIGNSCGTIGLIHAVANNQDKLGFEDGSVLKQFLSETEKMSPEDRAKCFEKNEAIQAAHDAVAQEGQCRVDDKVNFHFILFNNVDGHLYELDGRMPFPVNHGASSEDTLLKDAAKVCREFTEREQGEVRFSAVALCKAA

Structure (SMILES)	IC50 [1] [µM]	further results
O=C1/C(=C/c2ccc(F)cc2)CS(=O)(=O)C/C1=C\c1ccc(F)cc1	2.21	
O=C1/C(=C/c2ccc([N+](=O)[O-])cc2)COC/C1=C\c1ccc([N+](=O)[O-])cc1	50.1	
O=C1/C(=C/c2ccc([N+](=O)[O-])cc2)CC2(C/C1=C\c1ccc([N+](=O)[O-])cc1)OCCO2	15.3	
O=C1/C(=C/c2ccc(Oc3ccccc3)cc2)CS(=O)(=O)C/C1=C\c1ccc(Oc2ccccc2)cc1	2.94	
O=C1/C(=C/c2ccc([N+](=O)[O-])cc2)CSC/C1=C\c1ccc([N+](=O)[O-])cc1	11.6	
O=C1/C(=C/c2ccc([N+](=O)[O-])cc2)CNC/C1=C\c1ccc([N+](=O)[O-])cc1	7.15	
Cc1ccc(/C=C2\CS(=O)(=O)C/C(=C\c3ccc(C)cc3)C2=O)cc1	4.74	Activity [2]: Active; Activity [3]: Active; Activity [4]: Active; Activity [5]: Active; Activity [6]: Active
O=C1/C(=C/c2ccc([N+](=O)[O-])cc2)CCC/C1=C\c1ccc([N+](=O)[O-])cc1	27.5	
COc1ccc(/C=C2\CS(=O)(=O)C/C(=C\c3ccc([N+](=O)[O-])cc3)C2=O)cc1	2.09	
Cc1ccc(/C=C2\CS(=O)(=O)C/C(=C\c3ccc([N+](=O)[O-])cc3)C2=O)cc1	1.39	
CC(C)C[C@H](NC(=O)[C@H](Cc1ccccc1)NC(=O)c1cnccn1)B(O)O		Activity [7]: Active; Activity [8]: Active; Activity [9]: Active; inhibition [10]: inactive
O=C1/C(=C/c2ccc(O)cc2)CS(=O)(=O)C/C1=C\c1ccc([N+](=O)[O-])cc1	2.17	
CCOC(=O)C1C/C(=C\c2ccc([N+](=O)[O-])cc2)C(=O)/C(=C/c2ccc([N+](=O)[O-])cc2)C1 (stereo not drawn)	2.47	
O=C1/C(=C/c2ccc(O)cc2)CS(=O)(=O)C/C1=C\c1ccc(O)cc1	6.73	
O=C1/C(=C/c2ccc([N+](=O)[O-])cc2)CS(=O)(=O)C/C1=C\c1ccc([N+](=O)[O-])cc1	0.77	Activity [3]: Active; inhibition [11]: inactive; IC50 [12]: 13.6 µM; IC50 [13]: 32.6 µM; IC50 [14]: 33.2 µM; inhibition [15]: Active; Activity [16]: Active; Activity [17]: Active
O=C1/C(=C/c2ccccc2)CS(=O)(=O)C/C1=C\c1ccccc1	5.11	
COc1ccc(/C=C2\CS(=O)(=O)C/C(=C\c3ccc(OC)cc3)C2=O)cc1	3.57	
COc1ccc(/C=C2\CS(=O)(=O)C/C(=C\c3ccc(OC)c([N+](=O)[O-])c3)C2=O)cc1[N+](=O)[O-]	1.14	
O=C1/C(=C/c2ccc([N+](=O)[O-])cc2)C[S+]([O-])C/C1=C\c1ccc([N+](=O)[O-])cc1 (stereo not drawn)	1.79	Activity [3]: Active
O=C1/C(=C/c2cccc([N+](=O)[O-])c2)CS(=O)(=O)C/C1=C\c1cccc([N+](=O)[O-])c1	0.76	
N#Cc1ccc(/C=C2\CS(=O)(=O)C/C(=C\c3ccc(C#N)cc3)C2=O)cc1	1.35	
